From ChEMBL document CHEMBL5653631, “A Potent and Selective ULK1 Inhibitor Suppresses Autophagy and Sensitizes Cancer Cells to Nutrient Stress” (iScience, 2018)
Blank lines part the entries; values can stand above or below the compound they belong to.

Experiments:
[1] = molecular target: Epidermal growth factor receptor (Homo sapiens) (UniProt P00533); assay: Inhibition of human recombinant EGFR at 500 nM in presence of ATP by radiometric assay relative to control
[2] = molecular target: Ribosomal protein S6 kinase alpha-3 (Homo sapiens) (UniProt P51812); assay: Inhibition of human recombinant RSK2 at 500 nM in presence of ATP by radiometric assay relative to control
[3] = molecular target: Insulin receptor-related protein (Homo sapiens) (UniProt P14616); assay: Inhibition of human recombinant IRR at 500 nM in presence of ATP by radiometric assay relative to control
[4] = molecular target: T1, Testis-specific serine/threonine-protein kinase 1 (Homo sapiens) (UniProt Q9BXA7); assay: Inhibition of human recombinant TSSK1 at 500 nM related to control ULK1
T1 sequence (whole entry): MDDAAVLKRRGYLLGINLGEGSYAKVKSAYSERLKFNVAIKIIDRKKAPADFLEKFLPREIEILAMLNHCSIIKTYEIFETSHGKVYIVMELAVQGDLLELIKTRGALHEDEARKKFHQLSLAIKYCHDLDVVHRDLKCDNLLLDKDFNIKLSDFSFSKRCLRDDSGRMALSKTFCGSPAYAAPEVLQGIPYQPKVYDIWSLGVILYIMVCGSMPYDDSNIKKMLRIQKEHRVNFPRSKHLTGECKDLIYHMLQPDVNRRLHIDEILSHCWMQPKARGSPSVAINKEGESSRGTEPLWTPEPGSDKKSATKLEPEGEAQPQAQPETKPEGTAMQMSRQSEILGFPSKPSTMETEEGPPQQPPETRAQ

[5] = molecular target: T2, Serine/threonine-protein kinase A-Raf (Homo sapiens) (UniProt P10398); assay: Inhibition of human recombinant ARAF at 500 nM in presence of ATP by radiometric assay relative to control
T2 sequence (whole entry): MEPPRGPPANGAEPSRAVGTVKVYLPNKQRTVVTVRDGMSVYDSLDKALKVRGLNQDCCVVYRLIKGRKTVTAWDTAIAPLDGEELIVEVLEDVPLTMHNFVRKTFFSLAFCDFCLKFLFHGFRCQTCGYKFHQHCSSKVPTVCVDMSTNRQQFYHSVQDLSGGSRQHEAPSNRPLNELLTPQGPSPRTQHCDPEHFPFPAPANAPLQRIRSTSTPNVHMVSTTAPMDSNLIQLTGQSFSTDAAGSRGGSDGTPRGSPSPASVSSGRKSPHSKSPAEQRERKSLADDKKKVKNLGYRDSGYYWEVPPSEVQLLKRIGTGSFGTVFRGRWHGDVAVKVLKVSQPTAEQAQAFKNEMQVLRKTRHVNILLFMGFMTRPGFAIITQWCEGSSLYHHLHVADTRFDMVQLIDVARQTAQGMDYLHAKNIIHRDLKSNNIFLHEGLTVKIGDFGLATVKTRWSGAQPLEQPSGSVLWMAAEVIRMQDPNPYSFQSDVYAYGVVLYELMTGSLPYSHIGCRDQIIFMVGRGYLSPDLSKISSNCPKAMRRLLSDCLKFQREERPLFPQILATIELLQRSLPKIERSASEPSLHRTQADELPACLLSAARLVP
Procedure, shortened: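 Panel of 327 recombinant human kinases, each assayed in vitro by radiometric activity assay in duplicate at a single inhibitor concentration per compound, chosen with reference to its ULK1 inhibition. Activity remaining was expressed as percent of vehicle control, and percent inhibition was calculated as 100 minus percent activity remaining.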

[6] = molecular target: Ribosomal protein S6 kinase alpha-4 (Homo sapiens) (UniProt O75676); assay: Inhibition of human recombinant MSK2 at 15 nM in presence of ATP by radiometric assay relative to control
[7] = molecular target: Serine/threonine-protein kinase 26 (Homo sapiens) (UniProt Q9P289); assay: Inhibition of human recombinant MST4 at 15 nM related to control ULK1
[8] = molecular target: Leukocyte tyrosine kinase receptor (Homo sapiens) (UniProt P29376); assay: Inhibition of human recombinant LTK at 40 nM in presence of ATP by radiometric assay relative to control
[9] = molecular target: BDNF/NT-3 growth factors receptor (Homo sapiens) (UniProt Q16620); assay: Inhibition of human recombinant TRKB at 40 nM related to control ULK1
[10] = molecular target: Serine/threonine-protein kinase PRP4 homolog (Homo sapiens) (UniProt Q13523); assay: Inhibition of human recombinant PRP4 at 40 nM in presence of ATP by radiometric assay relative to control
[11] = molecular target: Homeodomain-interacting protein kinase 1 (Homo sapiens) (UniProt Q86Z02); assay: Inhibition of human recombinant HIPK1 at 40 nM related to control ULK1
[12] = molecular target: T3, Serine/threonine-protein kinase ICK (Homo sapiens) (UniProt Q9UPZ9); assay: Inhibition of human recombinant ICK at 40 nM related to control ULK1
T3 sequence (whole entry): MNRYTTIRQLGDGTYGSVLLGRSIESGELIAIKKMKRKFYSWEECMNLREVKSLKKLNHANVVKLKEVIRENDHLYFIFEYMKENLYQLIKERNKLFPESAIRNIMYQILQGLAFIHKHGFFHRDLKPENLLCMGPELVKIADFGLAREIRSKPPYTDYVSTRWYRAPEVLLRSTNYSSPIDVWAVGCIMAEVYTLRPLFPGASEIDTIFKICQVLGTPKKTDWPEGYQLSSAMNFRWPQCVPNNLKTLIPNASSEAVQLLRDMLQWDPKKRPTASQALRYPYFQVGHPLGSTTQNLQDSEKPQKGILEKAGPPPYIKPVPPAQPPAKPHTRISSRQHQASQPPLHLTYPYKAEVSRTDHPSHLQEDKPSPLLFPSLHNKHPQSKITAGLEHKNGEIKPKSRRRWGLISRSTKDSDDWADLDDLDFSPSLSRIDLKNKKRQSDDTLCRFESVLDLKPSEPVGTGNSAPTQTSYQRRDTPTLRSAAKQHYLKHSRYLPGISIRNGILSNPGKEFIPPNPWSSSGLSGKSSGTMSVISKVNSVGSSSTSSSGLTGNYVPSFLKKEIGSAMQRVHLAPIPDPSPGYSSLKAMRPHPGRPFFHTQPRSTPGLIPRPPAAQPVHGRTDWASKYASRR

[13] = molecular target: Protein kinase C gamma type (Homo sapiens) (UniProt P05129); assay: Inhibition of human recombinant PKCg at 40 nM in presence of ATP by radiometric assay relative to control

Insulin receptor-related protein (Homo sapiens), sequence (P14616 27-742 limits assumed): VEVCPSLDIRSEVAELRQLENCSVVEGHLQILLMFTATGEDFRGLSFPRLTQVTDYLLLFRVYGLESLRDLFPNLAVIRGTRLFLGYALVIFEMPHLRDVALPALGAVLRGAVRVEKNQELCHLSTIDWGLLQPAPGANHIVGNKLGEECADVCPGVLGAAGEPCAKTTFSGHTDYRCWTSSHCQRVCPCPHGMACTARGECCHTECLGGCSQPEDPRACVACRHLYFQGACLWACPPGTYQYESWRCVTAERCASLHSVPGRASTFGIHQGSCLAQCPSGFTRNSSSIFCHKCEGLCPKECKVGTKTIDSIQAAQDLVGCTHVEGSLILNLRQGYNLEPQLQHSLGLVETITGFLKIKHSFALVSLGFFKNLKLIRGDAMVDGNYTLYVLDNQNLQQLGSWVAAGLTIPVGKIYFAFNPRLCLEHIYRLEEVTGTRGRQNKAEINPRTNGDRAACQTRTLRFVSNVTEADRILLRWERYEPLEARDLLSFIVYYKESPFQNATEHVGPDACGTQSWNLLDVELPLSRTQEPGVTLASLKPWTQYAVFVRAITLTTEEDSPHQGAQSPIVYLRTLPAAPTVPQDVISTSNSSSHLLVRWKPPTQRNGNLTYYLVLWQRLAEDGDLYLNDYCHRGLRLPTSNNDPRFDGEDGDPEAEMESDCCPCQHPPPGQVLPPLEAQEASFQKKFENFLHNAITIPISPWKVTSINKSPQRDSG
Insulin receptor-related protein (Homo sapiens), sequence (P14616 747-1297 limits assumed): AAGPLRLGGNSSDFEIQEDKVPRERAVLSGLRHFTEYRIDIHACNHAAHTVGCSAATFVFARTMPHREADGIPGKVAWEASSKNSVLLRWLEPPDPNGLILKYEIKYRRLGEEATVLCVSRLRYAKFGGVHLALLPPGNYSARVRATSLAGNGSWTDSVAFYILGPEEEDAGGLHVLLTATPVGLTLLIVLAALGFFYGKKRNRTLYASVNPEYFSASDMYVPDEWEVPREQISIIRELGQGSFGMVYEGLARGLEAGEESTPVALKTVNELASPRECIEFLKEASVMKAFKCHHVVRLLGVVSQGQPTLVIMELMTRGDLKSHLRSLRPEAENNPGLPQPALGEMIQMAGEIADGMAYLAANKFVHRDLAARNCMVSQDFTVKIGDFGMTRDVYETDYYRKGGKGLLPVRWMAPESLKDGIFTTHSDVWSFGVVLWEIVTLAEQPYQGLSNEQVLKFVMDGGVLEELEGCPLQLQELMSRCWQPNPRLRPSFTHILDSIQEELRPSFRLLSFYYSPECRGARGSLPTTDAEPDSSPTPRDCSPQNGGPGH
Ribosomal protein S6 kinase alpha-4 (Homo sapiens), sequence (O75676 whole entry, looked up): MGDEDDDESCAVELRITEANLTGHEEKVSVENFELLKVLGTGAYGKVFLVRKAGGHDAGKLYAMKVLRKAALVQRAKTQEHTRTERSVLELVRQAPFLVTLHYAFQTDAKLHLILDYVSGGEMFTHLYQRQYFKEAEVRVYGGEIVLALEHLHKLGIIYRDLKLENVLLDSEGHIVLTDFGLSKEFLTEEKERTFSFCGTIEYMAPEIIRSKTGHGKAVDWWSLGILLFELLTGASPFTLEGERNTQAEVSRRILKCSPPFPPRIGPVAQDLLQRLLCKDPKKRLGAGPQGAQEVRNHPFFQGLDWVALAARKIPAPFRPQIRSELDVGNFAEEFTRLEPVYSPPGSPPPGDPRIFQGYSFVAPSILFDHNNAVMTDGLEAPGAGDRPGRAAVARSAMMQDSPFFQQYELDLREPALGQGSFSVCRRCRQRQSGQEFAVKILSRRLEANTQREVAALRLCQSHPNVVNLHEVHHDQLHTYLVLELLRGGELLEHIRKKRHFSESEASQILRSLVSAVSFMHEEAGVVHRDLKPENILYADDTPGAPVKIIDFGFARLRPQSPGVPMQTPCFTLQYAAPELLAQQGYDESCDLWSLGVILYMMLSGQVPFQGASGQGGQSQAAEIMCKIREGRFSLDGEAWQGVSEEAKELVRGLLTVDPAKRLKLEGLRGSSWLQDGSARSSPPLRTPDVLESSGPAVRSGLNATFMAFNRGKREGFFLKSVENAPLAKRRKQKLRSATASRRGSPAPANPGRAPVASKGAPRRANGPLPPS
Serine/threonine-protein kinase 26 (Homo sapiens), sequence (Q9P289 2-416 limits assumed): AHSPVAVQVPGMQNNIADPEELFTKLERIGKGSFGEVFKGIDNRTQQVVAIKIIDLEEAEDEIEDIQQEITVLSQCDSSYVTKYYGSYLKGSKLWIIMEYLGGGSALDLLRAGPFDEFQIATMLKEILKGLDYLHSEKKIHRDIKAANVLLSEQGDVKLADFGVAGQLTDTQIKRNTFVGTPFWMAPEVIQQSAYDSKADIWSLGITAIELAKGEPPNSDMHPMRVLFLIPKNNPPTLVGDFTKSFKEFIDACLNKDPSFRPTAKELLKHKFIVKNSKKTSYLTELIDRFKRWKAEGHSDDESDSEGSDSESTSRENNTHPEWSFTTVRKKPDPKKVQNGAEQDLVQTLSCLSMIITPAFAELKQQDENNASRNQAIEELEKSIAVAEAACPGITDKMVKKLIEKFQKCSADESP
Ribosomal protein S6 kinase alpha-3 (Homo sapiens), sequence (P51812 whole entry): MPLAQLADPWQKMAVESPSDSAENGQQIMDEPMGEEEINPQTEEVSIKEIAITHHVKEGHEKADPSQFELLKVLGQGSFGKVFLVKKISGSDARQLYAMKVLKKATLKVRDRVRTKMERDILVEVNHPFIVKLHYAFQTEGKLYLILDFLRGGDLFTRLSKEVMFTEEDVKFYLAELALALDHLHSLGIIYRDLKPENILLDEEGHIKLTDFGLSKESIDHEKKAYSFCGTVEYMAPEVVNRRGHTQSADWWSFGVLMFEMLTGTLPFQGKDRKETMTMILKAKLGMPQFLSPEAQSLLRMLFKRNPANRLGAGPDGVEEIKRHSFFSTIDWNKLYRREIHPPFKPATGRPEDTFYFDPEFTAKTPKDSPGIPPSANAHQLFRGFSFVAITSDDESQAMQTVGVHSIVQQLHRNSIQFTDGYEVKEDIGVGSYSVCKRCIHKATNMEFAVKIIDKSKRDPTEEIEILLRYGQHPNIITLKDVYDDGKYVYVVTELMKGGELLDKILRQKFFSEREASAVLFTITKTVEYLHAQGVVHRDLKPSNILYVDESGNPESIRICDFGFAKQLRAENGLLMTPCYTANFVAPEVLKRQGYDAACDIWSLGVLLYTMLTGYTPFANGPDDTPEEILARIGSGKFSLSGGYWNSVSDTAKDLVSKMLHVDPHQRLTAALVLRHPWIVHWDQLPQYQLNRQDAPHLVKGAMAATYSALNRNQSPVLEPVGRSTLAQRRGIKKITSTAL
BDNF/NT-3 growth factors receptor (Homo sapiens), sequence (Q16620 32-822 limits assumed): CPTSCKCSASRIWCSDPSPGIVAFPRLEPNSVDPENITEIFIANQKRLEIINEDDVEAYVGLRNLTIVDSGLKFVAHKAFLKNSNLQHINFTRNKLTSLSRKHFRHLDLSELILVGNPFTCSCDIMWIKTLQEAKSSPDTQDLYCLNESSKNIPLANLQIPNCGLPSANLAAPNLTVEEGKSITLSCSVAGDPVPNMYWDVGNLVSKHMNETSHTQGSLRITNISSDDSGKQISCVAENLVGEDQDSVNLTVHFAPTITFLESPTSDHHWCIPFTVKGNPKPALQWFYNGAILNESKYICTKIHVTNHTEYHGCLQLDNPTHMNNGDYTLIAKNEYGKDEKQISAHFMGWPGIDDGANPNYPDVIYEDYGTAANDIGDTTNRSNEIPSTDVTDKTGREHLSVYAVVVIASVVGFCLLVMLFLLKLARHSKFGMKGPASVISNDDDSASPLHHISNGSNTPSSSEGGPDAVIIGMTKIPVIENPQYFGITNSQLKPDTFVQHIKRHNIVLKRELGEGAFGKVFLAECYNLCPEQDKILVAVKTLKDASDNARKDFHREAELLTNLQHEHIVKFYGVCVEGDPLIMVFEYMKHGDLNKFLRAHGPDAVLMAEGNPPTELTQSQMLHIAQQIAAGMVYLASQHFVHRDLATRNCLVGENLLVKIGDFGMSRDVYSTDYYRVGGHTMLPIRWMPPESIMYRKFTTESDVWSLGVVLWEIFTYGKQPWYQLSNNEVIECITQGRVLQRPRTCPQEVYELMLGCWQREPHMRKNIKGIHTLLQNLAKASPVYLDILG
Leukocyte tyrosine kinase receptor (Homo sapiens), sequence (P29376 whole entry): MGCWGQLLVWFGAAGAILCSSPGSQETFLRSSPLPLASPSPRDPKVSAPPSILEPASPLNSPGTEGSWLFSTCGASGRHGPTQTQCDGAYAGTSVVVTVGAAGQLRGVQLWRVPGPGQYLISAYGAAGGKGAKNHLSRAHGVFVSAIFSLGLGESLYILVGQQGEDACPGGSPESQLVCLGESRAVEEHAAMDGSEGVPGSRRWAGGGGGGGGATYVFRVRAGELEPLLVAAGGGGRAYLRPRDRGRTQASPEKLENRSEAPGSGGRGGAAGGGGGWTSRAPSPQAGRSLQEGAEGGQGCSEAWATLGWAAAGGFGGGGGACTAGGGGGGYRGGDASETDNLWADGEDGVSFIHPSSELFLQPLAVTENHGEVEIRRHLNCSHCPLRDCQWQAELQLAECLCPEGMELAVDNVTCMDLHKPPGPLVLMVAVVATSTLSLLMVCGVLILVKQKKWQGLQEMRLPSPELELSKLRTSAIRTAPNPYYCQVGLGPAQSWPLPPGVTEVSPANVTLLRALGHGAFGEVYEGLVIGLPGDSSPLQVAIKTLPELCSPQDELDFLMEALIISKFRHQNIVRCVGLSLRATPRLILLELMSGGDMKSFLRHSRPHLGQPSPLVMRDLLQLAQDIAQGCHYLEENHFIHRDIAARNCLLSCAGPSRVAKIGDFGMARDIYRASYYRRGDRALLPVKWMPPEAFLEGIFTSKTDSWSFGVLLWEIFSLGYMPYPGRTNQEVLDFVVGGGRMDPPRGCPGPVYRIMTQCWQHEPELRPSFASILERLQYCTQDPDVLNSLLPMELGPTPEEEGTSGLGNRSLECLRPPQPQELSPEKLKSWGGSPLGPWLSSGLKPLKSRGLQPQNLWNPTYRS

inhibition [1]: 3% | inhibition [2]: 37% | inhibition [3]: 9% | fold change (FC) [4]: 0 | inhibition [5]: 0%
SMILES: CNC(=O)c1ccccc1Oc1nc(Nc2cc(OC)c(OC)c(OC)c2)ncc1Br

inhibition [6]: 0% | fold change (FC) [7]: 0
SMILES: CC(C)[C@H](NC(=O)c1cc(-c2cnn3cc(-c4ccc(OCCN5CCCCC5)cc4)cnc23)cs1)C(F)(F)F

inhibition [8]: 0% | fold change (FC) [9]: 0.26 | inhibition [10]: 6% | fold change (FC) [11]: 0 | fold change (FC) [12]: 0 | inhibition [13]: 0%
SMILES: O=C(N[C@@H](C1CC1)C(F)(F)F)c1cc(-c2cnn3cc(-c4ccc(F)cc4)cnc23)cs1
